# Several values for one entry are separate records, joined by “and”; a condition that tells them apart may be missing. Equal entries are not always repeated.
# Experiments:
# Cavia porcellus [1] = experiment: Change in guinea pig heart rate at 0.3 mg/kg intravenous dose; type: functional
# Cavia porcellus [2] = experiment: Change in guinea pig heart rate at 1 mg/kg intravenous dose; type: functional
# Cavia porcellus [3] = species on record: Cavia porcellus; experiment: Inhibition of antigen-induced bronchoconstriction in guinea pigs; type: functional
# Outline: (§1)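 Male Hartley guinea pigs were passively sensitised with iv rabbit anti-ovalbumin antiserum and challenged with ovalbumin 30 µg/kg iv 20–28 h later. Animals were under α-chloralose anaesthesia, ventilated, and paralysed with gallamine. Overflow volume was measured by Konzett–Rössler and expressed as a percentage of the maximum. Compound was given iv 2 min before challenge. ED50 came from the dose–inhibition curve with 95% confidence limits.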
# Cavia porcellus [4] = experiment: Change in guinea pig heart rate at 0.1 mg/kg intravenous dose; type: functional
# Cavia porcellus [5] = experiment: Inhibition of antigen-induced bronchoconstriction in guinea pigs 0.1 mg/kg intravenous dose; type: functional; outline: as §1
# Cavia porcellus [6] = experiment: Inhibition of antigen-induced bronchoconstriction in guinea pigs 0.3 mg/kg intravenous dose; type: functional; outline: as §1
# Cavia porcellus [7] = experiment: Inhibition of antigen-induced bronchoconstriction in guinea pigs at 1 mg/kg intravenous dose; type: functional; outline: as §1
# Phosphodiesterase 1 = Phosphodiesterase 1 (Homo sapiens, UniProt P54750+Q01064+Q14123); experiment: Inhibition of Phosphodiesterase 1 of guinea pig cardiac ventricle; type: protein assay, Cavia porcellus; conditions: target entry is the homologue from another species
# Outline: (§2)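 PDE1, 2 and 3 came from guinea pig cardiac ventricle and PDE4 and 5 from lung, separated by Resource-Q anion exchange on a sodium acetate gradient at pH 6.5. Assays used 1.0 µM [3H]cAMP or [3H]cGMP in 50 mM Tris-HCl pH 8.0, 5 mM MgCl2 and 4 mM 2-mercaptoethanol, for 30 min at 30 °C. Substrate hydrolysis was kept at or below 20%. Triplicates were run at 3–4 inhibitor levels, and IC50 was read graphically.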
# Phosphodiesterase 3 [8] = target: T1, Phosphodiesterase 3 (Homo sapiens, UniProt Q14432+Q13370); experiment: In vitro inhibition of Phosphodiesterase 3 activity from guinea pig cardiac ventricle; type: protein assay, Cavia porcellus; conditions: target entry is the homologue from another species; outline: as §2
# Phosphodiesterase 4 [9] = target: T2, Phosphodiesterase 4 (Homo sapiens, UniProt P27815+Q08499+Q07343+Q08493); experiment: In vitro inhibition of Phosphodiesterase 4 from guinea pig lung; type: protein assay, Cavia porcellus; conditions: target entry is the homologue from another species
# Cavia porcellus [10] = experiment: Change in guinea pig heart rate at 3 mg/kg intravenous dose; type: functional
# Cavia porcellus [11] = species on record: Cavia porcellus; experiment: Inhibition of antigen-induced bronchoconstriction in guinea pigs (95% confidence); type: functional; outline: as §1
# Cavia porcellus [12] = experiment: Inhibition of antigen-induced bronchoconstriction in guinea pigs 3 mg/kg intravenous dose; type: functional; outline: as §1
# Phosphodiesterase 3 [13] = target: T1, Phosphodiesterase 3; experiment: Inhibition of guinea pig cardiac ventricle Phosphodiesterase 3; type: protein assay, Cavia porcellus; conditions: target entry is the homologue from another species; outline: as §2
# Cavia porcellus [14] = experiment: Change in guinea pig heart rate at 0.03 mg/kg intravenous dose; type: functional
# Cavia porcellus [15] = experiment: Inhibition of antigen-induced bronchoconstriction in guinea pigs at 0.03 mg/kg intravenous dose; type: functional; outline: as §1
# [16] = target: cGMP-dependent 3',5'-cyclic phosphodiesterase (Homo sapiens, UniProt O00408); experiment: Inhibition of guinea pig cardiac ventricle Phosphodiesterase 2; design: species or system Cavia porcellus; conditions: target entry is the homologue from another species; outline: as §2
# Cavia porcellus [17] = species on record: Cavia porcellus; experiment: Inhibition of histamine-induced bronchoconstriction in guinea pigs (95% confidence); type: functional
# Outline: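 Guinea pigs received intraduodenal compound, and bronchoconstriction was induced with histamine dihydrochloride 2 µg/kg iv. Pulmonary inflation pressure was recorded in ventilated, gallamine-paralysed animals. ED50 was taken from the dose–inhibition curve using at least three doses, with 95% confidence limits.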
# Phosphodiesterase 4 [18] = target: T2, Phosphodiesterase 4; experiment: (§3) Displacement of [3H]- rolipram binding to guinea pig brain; type: tissue-based, Cavia porcellus; conditions: target entry is the homologue from another species
# Phosphodiesterase 4 [19] = target: T2, Phosphodiesterase 4; experiment: Emetic effect in ferrets at peroral 100 mg/kg dose; type: functional, organism-based; design: dose 100 mg/kg; conditions: Mustela putorius furo; target entry is the homologue from another species
# Canis familiaris [20] = experiment: Emetic effect in dog at 0.3 mg/kg dose, iv; type: functional, Canis lupus familiaris
# Canis familiaris [21] = experiment: Emetic effect in dog at 1 mg/kg dose, iv; type: functional, Canis lupus familiaris
# Phosphodiesterase 4 [22] = target: T2, Phosphodiesterase 4; experiment: as §3; type: tissue-based, Cavia porcellus; conditions: target entry is the homologue from another species; remark: listed apart in the source
# Outline: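 Guinea pig brain membranes were made by homogenising in 20 mM Tris-HCl pH 7.4 with 2 mM MgCl2 and 0.1 mM DTT, spun at 45000g, washed and stored at -80 °C. Competition used 3 nM [3H]-(±)-rolipram at 30 °C for 60 min in 25 mM Tris-HCl pH 7.4, 5 mM MgCl2 and 0.05 mM 5'-AMP. Bound ligand was separated by filtration and counted by scintillation.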
# Phosphodiesterase 4 [23] = target: T2, Phosphodiesterase 4; experiment: Inhibition of guinea pig lung Phosphodiesterase 4; type: protein assay, Cavia porcellus; conditions: target entry is the homologue from another species; outline: as §2
# Phosphodiesterase 4 [24] = target: T2, Phosphodiesterase 4; experiment: Emetic effect in ferrets at peroral 10 mg/kg; type: functional, organism-based; design: dose 10 mg/kg; conditions: Mustela putorius furo; target entry is the homologue from another species
# Phosphodiesterase 4 [25] = target: T2, Phosphodiesterase 4; experiment: Emetic effect in ferrets at peroral 30 mg/kg dose; type: functional, organism-based; design: dose 30 mg/kg; conditions: Mustela putorius furo; target entry is the homologue from another species
# Cavia porcellus [26] = experiment: Change in guinea pig heart rate at 0.01 mg/kg intravenous dose; type: functional
# Cavia porcellus [27] = experiment: Inhibition of antigen-induced bronchoconstriction in guinea pigs at 0.01 mg/kg intravenous dose; type: functional; outline: as §1
# Phosphodiesterase 4 [28] = target: T2, Phosphodiesterase 4; experiment: Emetic effect in ferrets at peroral 100 mg/kg; type: functional, organism-based; design: dose 100 mg/kg; conditions: Mustela putorius furo; target entry is the homologue from another species
# Sequence of cGMP-dependent 3',5'-cyclic phosphodiesterase (O00408 whole entry): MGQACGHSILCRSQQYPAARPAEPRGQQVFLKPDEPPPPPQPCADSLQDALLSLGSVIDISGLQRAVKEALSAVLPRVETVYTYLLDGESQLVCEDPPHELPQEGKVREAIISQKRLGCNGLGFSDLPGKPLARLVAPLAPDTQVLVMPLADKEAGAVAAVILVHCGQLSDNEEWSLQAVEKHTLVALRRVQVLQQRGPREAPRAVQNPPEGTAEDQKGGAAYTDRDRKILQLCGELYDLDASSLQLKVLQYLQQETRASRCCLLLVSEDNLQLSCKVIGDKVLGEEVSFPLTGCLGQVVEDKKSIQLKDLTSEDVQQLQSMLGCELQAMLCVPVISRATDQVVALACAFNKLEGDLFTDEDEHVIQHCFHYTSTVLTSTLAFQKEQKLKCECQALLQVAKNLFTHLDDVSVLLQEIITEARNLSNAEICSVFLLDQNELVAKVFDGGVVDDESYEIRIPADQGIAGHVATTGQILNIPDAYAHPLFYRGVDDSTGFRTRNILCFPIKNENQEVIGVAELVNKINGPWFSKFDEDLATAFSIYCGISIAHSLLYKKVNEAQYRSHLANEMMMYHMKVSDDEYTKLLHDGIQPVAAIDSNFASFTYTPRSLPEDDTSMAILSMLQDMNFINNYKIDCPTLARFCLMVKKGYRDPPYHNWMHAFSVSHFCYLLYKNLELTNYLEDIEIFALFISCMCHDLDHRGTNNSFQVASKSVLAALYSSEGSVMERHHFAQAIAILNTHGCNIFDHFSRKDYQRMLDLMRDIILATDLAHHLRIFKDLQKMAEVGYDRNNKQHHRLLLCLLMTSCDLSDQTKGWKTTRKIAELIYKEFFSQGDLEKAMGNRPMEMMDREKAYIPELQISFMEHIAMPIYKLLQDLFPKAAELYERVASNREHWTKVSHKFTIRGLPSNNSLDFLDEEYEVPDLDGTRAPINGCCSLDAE
Compound,IC50 (Phosphodiesterase 1),IC50 (Phosphodiesterase 3 [8]),IC50 (Phosphodiesterase 4 [9]),Reduction (Cavia porcellus [5]),ED50 (Cavia porcellus [11]),further results
COc1cc2cc(CO)c(CO)c(-c3ccnc(-n4c(=O)c5ccccc5c5ccccc54)c3)c2cc1OC,–,41 nM,0.2 nM,–,1.2 mg/kg,Heart rate (Cavia porcellus [2]): 18 delta beats min-1; Heart rate (Cavia porcellus [10]): 15 delta beats min-1; Reduction (Cavia porcellus [7]): 38%; Reduction (Cavia porcellus [12]): 91%
COc1cc2c(-c3ccnc(-n4nc(-c5cccnc5)c5ccccc5c4=O)c3)c(CO)c(CO)cc2cc1OCc1ccccc1.Cl.Cl,–,–,700 nM,–,–,IC50 (Phosphodiesterase 3 [13]): > 100000 nM
COc1cc2cc(COC(C)=O)c(COC(C)=O)c(-c3ccnc(-n4nc(-c5cccnc5)c5ccccc5c4=O)c3)c2cc1OC.Cl,–,3500 nM,190 nM,–,–,–
COc1ccc(C2CNC(=O)C2)cc1OC1CCCC1 (racemic) [ROLIPRAM],> 100000 nM,> 300000 nM,–,–,–,IC50 [16]: > 100000 nM
COc1cc2cc(CO)c(CO)c(-c3ccnc(-n4c(=O)ccc5ccccc54)c3)c2cc1OC,2000 nM,330 nM,2.8 nM,68%,0.12 mg/kg,ED50 (Cavia porcellus [17]): 0.4 mg/kg; Reduction (Cavia porcellus [15]): -11%; Reduction (Cavia porcellus [7]): 86%; Reduction (Cavia porcellus [12]): 90%; Ki (Phosphodiesterase 4 [18]): 6.2 nM; Emesis (vomiting/tested) (Phosphodiesterase 4 [19]): 4
COc1cc2cc(CO)c(CO)c(-c3ccnc(-n4ncc5ccccc5c4=O)c3)c2cc1OC,5000 nM,250 nM,0.68 nM,25%,0.24 mg/kg,Heart rate (Cavia porcellus [2]): 11 delta beats min-1; Heart rate (Cavia porcellus [10]): 55 delta beats min-1; Heart rate (Cavia porcellus [4]): 16 delta beats min-1; Reduction (Cavia porcellus [7]): 87%; Reduction (Cavia porcellus [12]): 91%
COc1cc2cc(CO)c(CO)c(-c3ccnc(-n4ccc(=O)c5ccccc54)c3)c2cc1OC,9000 nM,400 nM,40 nM,–,–,–
COc1cc2cc(CO)cc(-c3ccnc(-n4nc(-c5cccnc5)c5ccccc5c4=O)c3)c2cc1OC.Cl,–,81 nM,0.7 nM,–,–,Reduction (Cavia porcellus [7]): 33%
COc1cc2ccc(CO)c(-c3ccnc(-n4nc(-c5cccnc5)c5ccccc5c4=O)c3)c2cc1OC.Cl,–,700 nM,31 nM,–,–,–
COC(=O)c1cc2cc(OC)c(OC)cc2c(-c2ccnc(-n3nc(-c4cccnc4)c4ccccc4c3=O)c2)c1C(=O)OC.Cl,–,29000 nM,150 nM,–,–,–
CCOc1cc2cc(CO)c(CO)c(-c3ccnc(-n4nc(-c5cccnc5)c5ccccc5c4=O)c3)c2cc1OCC.Cl [T-2585.HCL],10000 nM,1800 nM,–,57%,0.063 mg/kg,Emesis (Canis familiaris [20]): 8 vomiting/tested; Emesis (Canis familiaris [21]): 4 vomiting/tested; Heart rate (Cavia porcellus [1]): 2 delta beats min-1; ED50 (Cavia porcellus [17]): 0.033 mg/kg; Heart rate (Cavia porcellus [14]): 4 delta beats min-1; Heart rate (Cavia porcellus [4]): 3 delta beats min-1; Reduction (Cavia porcellus [15]): 37%; Reduction (Cavia porcellus [6]): 84%; IC50 [16]: 1300 nM; Ki (Phosphodiesterase 4 [22]): 2.6 nM; IC50 (Phosphodiesterase 4 [23]): 0.13 nM; Emesis (vomiting/tested) (Phosphodiesterase 4 [24]): 4; Emesis (vomiting/tested) (Phosphodiesterase 4 [25]): 4
COc1cc2cc(CO)c(CO)c(-c3ccnc(-n4nc(-c5cccnc5)c5ccccc5c4=O)c3)c2cc1OCc1ccccc1.Cl,–,16000 nM,17 nM,–,–,–
COc1cc2cc(CO)c(CO)c(-c3ccnc(-n4ccccc4=O)c3)c2cc1OC,50000 nM,2000 nM,80 nM,–,–,–
COc1cc2c(-c3ccnc(-n4nc(-c5cccnc5)c5ccccc5c4=O)c3)c(CO)c(CO)cc2cc1OC1CCCC1.Cl,–,690 nM,30 nM,–,–,–
Cl.O=c1c2ccccc2c(-c2cccnc2)nn1-c1cc(-c2c(CO)c(CO)cc3ccccc23)ccn1,> 100000 nM,50000 nM,5000 nM,–,–,–

# Now from value to molecule, other results behind:
IC50 (Phosphodiesterase 1),IC50 (Phosphodiesterase 3 [8]),IC50 (Phosphodiesterase 4 [9]),Compound,Reduction (Cavia porcellus [5]),ED50 (Cavia porcellus [11]),further results
2000 nM,100 nM,0.49 nM,COc1cc2cc(CO)c(CO)c(-c3ccnc(-n4nc(-c5ccncc5)c5ccccc5c4=O)c3)c2cc1OC.Cl,15%,–,Heart rate (Cavia porcellus [1]): 10 delta beats min-1; Heart rate (Cavia porcellus [2]): 29 delta beats min-1; ED50 (Cavia porcellus [3]): 0.17 mg/kg; Heart rate (Cavia porcellus [4]): 12 delta beats min-1; Reduction (Cavia porcellus [6]): 82%; Reduction (Cavia porcellus [7]): 92%
4000 nM,170 nM,0.55 nM,COc1cc2cc(CO)c(CO)c(-c3ccnc(-n4nc(-c5ccccn5)c5ccccc5c4=O)c3)c2cc1OC.Cl,40%,0.18 mg/kg,Heart rate (Cavia porcellus [1]): 7 delta beats min-1; Heart rate (Cavia porcellus [2]): 22 delta beats min-1; Heart rate (Cavia porcellus [14]): 3 delta beats min-1; Heart rate (Cavia porcellus [4]): 5 delta beats min-1; Reduction (Cavia porcellus [15]): -25%; Reduction (Cavia porcellus [6]): 78%; Reduction (Cavia porcellus [7]): 87%
20000 nM,34 nM,0.9 nM,CCOc1cc2cc(CO)c(CO)c(-c3ccnc(-n4nc(-c5cccnc5)c5ccccc5c4=O)c3)c2cc1OC.Cl,23%,0.17 mg/kg,Heart rate (Cavia porcellus [4]; 0.1 mg/kg): 7 delta beats min-1 and 18 delta beats min-1; Reduction (Cavia porcellus [6]): 77%
–,5600 nM,15 nM,COc1cc2cc(CO)c(CO)c(-c3cccc(-n4nc(-c5cccnc5)c5ccccc5c4=O)n3)c2cc1OC.Cl,–,–,–
> 100000 nM,80000 nM,40 nM,COc1cc2cc(CO)c(CO)c(-c3ccc(-n4nc(-c5cccnc5)c5ccccc5c4=O)nc3)c2cc1OC.Cl,–,–,–
3000 nM,490 nM,0.16 nM,CCOc1cc2c(-c3ccnc(-n4nc(-c5cccnc5)c5ccccc5c4=O)c3)c(CO)c(CO)cc2cc1OC.Cl,39%,0.18 mg/kg,Heart rate (Cavia porcellus [1]): 7 delta beats min-1; Heart rate (Cavia porcellus [4]): 3 delta beats min-1; Reduction (Cavia porcellus [6]): 69%
2000 nM,290 nM,0.63 nM,COc1cc2cc(CO)c(CO)c(-c3ccnc(-n4nc(-c5cccnc5)c5ccccc5c4=O)c3)c2cc1OC.Cl,73%,0.022 mg/kg,ED50 (Cavia porcellus [17]): 1.1 mg/kg; Heart rate (Cavia porcellus [26]): 1 delta beats min-1; Heart rate (Cavia porcellus [14]): 3 delta beats min-1; Heart rate (Cavia porcellus [4]): 1 delta beats min-1; Reduction (Cavia porcellus [27]): 34%; Reduction (Cavia porcellus [15]): 61%; Ki (Phosphodiesterase 4 [22]): 3.5 nM; Emesis (vomiting/tested) (Phosphodiesterase 4 [24]): 6; Emesis (vomiting/tested) (Phosphodiesterase 4 [28]): 4; Emesis (vomiting/tested) (Phosphodiesterase 4 [25]): 4

# From ChEMBL document CHEMBL1132611, “Novel, potent, and selective phosphodiesterase-4 inhibitors as antiasthmatic agents: synthesis and biological activities of a series of 1-pyridylnaphthalene derivatives” (J Med Chem, 1999)
